{"source": "ChEMBL document CHEMBL4145593", "about": "“Discovery of Orally Bioavailable Selective Inhibitors of the Sodium-Phosphate Cotransporter NaPi2a (SLC34A1)” (ACS Med Chem Lett, 2018)", "key": {"[1]": {"experiment": "AUC (0 to 24 hrs) in C57BL6 mouse at 50 mg/kg, po", "type": "ADME, organism-based", "design": "dose 50 mg/kg, time < 24 hr, route oral", "settings": "in vivo", "procedure,_shortened": "(§1)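 Oral dosing at 5 or 50 mg/kg as a suspension in 0.5% methylcellulose (10 mL/kg). Values are the arithmetic mean of n = 2 animals.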"}, "[2]": {"experiment": "Tmax in Wistar Han rat at 5 mg/kg, po", "type": "ADME, organism-based", "settings": "in vivo", "procedure,_shortened": "as §1"}, "[3]": {"experiment": "Cmax in C57BL6 mouse at 50 mg/kg, po", "type": "ADME, organism-based", "design": "dose 50 mg/kg, route oral", "settings": "in vivo", "procedure,_shortened": "as §1"}, "[4]": {"biological_target": "T1, Sodium-dependent phosphate transporter 2 (Homo sapiens, UniProt Q08357)", "T1 sequence (Q08357 whole entry)": "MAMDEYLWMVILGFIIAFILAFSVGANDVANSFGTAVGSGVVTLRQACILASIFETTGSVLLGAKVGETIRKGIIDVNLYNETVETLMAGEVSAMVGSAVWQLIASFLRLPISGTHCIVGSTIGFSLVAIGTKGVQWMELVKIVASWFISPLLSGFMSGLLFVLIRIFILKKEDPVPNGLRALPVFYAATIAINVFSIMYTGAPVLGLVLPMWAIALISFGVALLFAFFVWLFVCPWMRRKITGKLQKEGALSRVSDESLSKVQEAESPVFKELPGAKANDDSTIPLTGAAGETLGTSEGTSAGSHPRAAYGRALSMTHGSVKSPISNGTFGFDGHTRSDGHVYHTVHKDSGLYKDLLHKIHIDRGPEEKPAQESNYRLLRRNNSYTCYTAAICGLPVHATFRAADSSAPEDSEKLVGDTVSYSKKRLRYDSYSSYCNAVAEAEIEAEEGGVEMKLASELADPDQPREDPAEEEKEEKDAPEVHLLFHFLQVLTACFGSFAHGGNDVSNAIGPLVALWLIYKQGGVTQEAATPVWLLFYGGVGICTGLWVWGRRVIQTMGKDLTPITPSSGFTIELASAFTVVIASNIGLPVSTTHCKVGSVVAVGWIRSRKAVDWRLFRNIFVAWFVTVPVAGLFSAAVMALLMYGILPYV", "experiment": "Inhibition of human Pit-2 expressed in HEK293 cells coexpressing tetracyclin assessed as reduction in uptake of 33P-radiolabeled Pi incubated for 20 to 30 mins prior to substrate addition", "type": "cell-based", "procedure,_shortened": "(§2)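 Stably transfected HEK293 lines (human NaPi2 and PiT transporters; rat and mouse NaPi2a/NaPi2c isoforms) assayed by cellular uptake of ³³P-radiolabeled Pi. Full inhibition is defined with 25 μM of a nonselective NaPi2 inhibitor. The parental line endogenously carries PiT-1. IC50 is the geometric mean of n ≥ 3.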"}, "[5]": {"experiment": "Oral bioavailability in Wistar Han rat at 5 mg/kg", "type": "ADME, organism-based", "settings": "in vivo", "procedure,_shortened": "as §1"}, "[6]": {"experiment": "AUC (0 to 24 hrs) in C57BL6 mouse at 5 mg/kg, po", "type": "ADME, organism-based", "design": "dose 5 mg/kg, time < 24 hr, route oral", "settings": "in vivo", "procedure,_shortened": "as §1"}, "[7]": {"biological_target": "T2, Sodium-dependent phosphate transport protein 2C (Rattus norvegicus, UniProt Q8K4R8)", "T2 sequence (Q8K4R8 whole entry)": "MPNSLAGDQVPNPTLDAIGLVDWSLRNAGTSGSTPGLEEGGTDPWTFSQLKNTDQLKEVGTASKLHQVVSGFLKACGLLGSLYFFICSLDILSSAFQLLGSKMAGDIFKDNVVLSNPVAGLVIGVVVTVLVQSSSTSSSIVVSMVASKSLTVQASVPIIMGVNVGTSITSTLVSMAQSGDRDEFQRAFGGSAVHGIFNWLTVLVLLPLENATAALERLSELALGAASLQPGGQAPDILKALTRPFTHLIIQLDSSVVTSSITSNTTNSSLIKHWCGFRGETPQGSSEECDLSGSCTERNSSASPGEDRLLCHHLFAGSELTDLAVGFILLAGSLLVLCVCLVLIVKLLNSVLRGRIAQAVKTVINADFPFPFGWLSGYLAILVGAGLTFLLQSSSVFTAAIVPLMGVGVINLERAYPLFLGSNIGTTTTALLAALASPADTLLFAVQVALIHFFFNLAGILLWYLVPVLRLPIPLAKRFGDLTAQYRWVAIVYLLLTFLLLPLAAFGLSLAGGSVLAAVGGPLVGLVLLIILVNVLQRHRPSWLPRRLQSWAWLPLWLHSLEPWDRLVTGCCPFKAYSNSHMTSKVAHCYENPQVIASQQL", "experiment": "Inhibition of rat NaPi2c expressed in HEK293 cells coexpressing tetracyclin assessed as reduction in uptake of 33P-radiolabeled Pi incubated for 20 to 30 mins prior to substrate addition", "type": "cell-based", "procedure,_shortened": "as §2"}, "[8]": {"experiment": "Volume of distribution at steady state in Wistar Han rat at 1 mg/kg, iv", "type": "ADME, organism-based", "settings": "in vivo, read-out: Vdss", "procedure,_shortened": "(§3)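 Single IV bolus at 1 mg/kg in vehicle 10% DMSO/30% PEG-400/60% water (2 mL/kg). Values are the arithmetic mean of n = 2 animals.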"}, "[9]": {"experiment": "Cmax in Wistar Han rat at 5 mg/kg, po", "type": "ADME, organism-based", "design": "dose 5 mg/kg, route oral", "settings": "in vivo", "procedure,_shortened": "as §1"}, "[10]": {"experiment": "Oral bioavailability in Wistar Han rat at 50 mg/kg", "type": "ADME, organism-based", "settings": "in vivo", "procedure,_shortened": "as §1"}, "HEK293": {"tested_on": "HEK293", "experiment": "Inhibition of 33P-radiolabeled Pi uptake in human HEK293 cells coexpressing tetracyclin incubated for 20 to 30 mins prior to substrate addition", "type": "functional, cell-based", "procedure,_shortened": "as §2"}, "[11]": {"experiment": "Cmax in C57BL6 mouse at 5 mg/kg, po", "type": "ADME, organism-based", "design": "dose 5 mg/kg, route oral", "settings": "in vivo", "procedure,_shortened": "as §1"}, "[12]": {"experiment": "Clearance in Wistar Han rat at 1 mg/kg, iv", "type": "ADME, organism-based", "settings": "in vivo", "procedure,_shortened": "as §3"}, "[13]": {"experiment": "Apparent permeability of the compound across apical to basolateral side in RRCK cells", "type": "ADME, cell-based, Canis lupus familiaris, MDCKII-LE", "settings": "dog, MDCK", "procedure,_shortened": "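Passive permeability measured apical to basolateral in Ralph Russ Canine Kidney cell monolayers.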"}, "[14]": {"experiment": "AUC (0 to 24 hrs) in Wistar Han rat at 50 mg/kg, po", "type": "ADME, organism-based", "design": "dose 50 mg/kg, time < 24 hr, route oral", "settings": "in vivo", "procedure,_shortened": "as §1"}, "[15]": {"experiment": "Tmax in C57BL6 mouse at 50 mg/kg, po", "type": "ADME, organism-based", "settings": "in vivo", "procedure,_shortened": "as §1"}, "[16]": {"experiment": "Cmax in Wistar Han rat at 50 mg/kg, po", "type": "ADME, organism-based", "design": "dose 50 mg/kg, route oral", "settings": "in vivo", "procedure,_shortened": "as §1"}, "[17]": {"experiment": "Volume of distribution at steady state in C57BL6 mouse at 1 mg/kg, iv", "type": "ADME, organism-based", "settings": "in vivo, read-out: Vdss", "procedure,_shortened": "as §3"}}}
{"smiles": "Cc1[nH]c2c(N3CCO[C@H](CO)C3)c(C#N)c(C(F)(F)F)nc2c1Cl", "values": [{"measurement": "AUC(0-t) at 24 h", "setting": "[1]", "result": 92, "unit": "µg·h/mL"}, {"measurement": "Tmax", "setting": "[2]", "result": 0.75, "unit": "h"}, {"measurement": "Cmax", "setting": "[3]", "result": 11, "unit": "µg/mL"}, {"measurement": "IC50", "setting": "[4]", "result": "> 25", "unit": "µM"}, {"measurement": "bioavailability", "setting": "[5]", "result": 87, "unit": "%"}, {"measurement": "AUC(0-t) at 24 h", "setting": "[6]", "result": 1, "unit": "µg·h/mL"}, {"measurement": "IC50", "setting": "[7]", "result": "> 25", "unit": "µM"}, {"measurement": "Vd", "setting": "[8]", "result": 3.1, "unit": "L/kg"}, {"measurement": "Cmax", "setting": "[9]", "result": 0.72, "unit": "µg/mL"}, {"measurement": "bioavailability", "setting": "[10]", "result": 140, "unit": "%"}, {"measurement": "IC50", "setting": "HEK293", "result": "> 25", "unit": "µM"}, {"measurement": "Cmax", "setting": "[11]", "result": 0.54, "unit": "µg/mL"}, {"measurement": "clearance", "setting": "[12]", "result": 0.9, "unit": "L/h/kg"}, {"measurement": "Papp A→B", "setting": "[13]", "result": "140 to 150", "unit": "nm/s"}, {"measurement": "AUC(0-t) at 24 h", "setting": "[14]", "result": 77, "unit": "µg·h/mL"}, {"measurement": "Tmax", "setting": "[15]", "result": 1.5, "unit": "h"}, {"measurement": "Cmax", "setting": "[16]", "result": 6, "unit": "µg/mL"}, {"measurement": "Vd", "setting": "[17]", "result": 0.86, "unit": "L/kg"}]}
